Laboratory results: ChEMBL document CHEMBL4196133, “NF-κB and Angiogenesis Inhibitors from the Aerial Parts of Chresta martii” (J Nat Prod, 2018)
Calls of active or inactive are those of the source. The rule behind the calls is not given here.

Legend:
[1] = Inhibition of TNFalpha-stimulated NF-kappaB (unknown origin) expressed in HEK293 cells incubated for 30 mins followed by TNFalpha stimulation for 4 hrs by luciferase reporter gene based luminescence assay; assay type: cell-based; conditions: Homo sapiens
HUVEC [2] = assay: Antiangiogenic activity in HUVEC assessed as decrease in VEGF-induced extremities at 1 ug/ml after 3 days; assay type: functional, cell-based; conditions: Homo sapiens
In short: (§1)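 HUVECs seeded on Cytodex 3 beads (400 cells/bead, 4 h at 37 °C with shaking, then 24 h), embedded in fibrin gel (fibrinogen 2.5 mg/mL, aprotinin 0.15 U/mL, thrombin) with VEGF; EGM-2 with VEGF 5 ng/mL, NHDF overlaid. Compound added after 1 h, medium renewed at 24 h then every 48 h. Imaged at 4× day 4; sprout network quantified by Angiogenesis Analyzer; ≥18 spheres, mean ± SEM, one-way ANOVA/Dunnett.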

HUVEC [3] = assay: Cytotoxicity against HUVEC at 1 ug/ml after 24 hrs by MTT assay; assay type: cell-based; conditions: human
In short: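 HUVECs (1.0 × 10^4/well) in EBM2 with 0.5% FBS, settled overnight at 37 °C, 5% CO2; compound at 1 μg/mL for 24 h. MTT added for 4 h at 37 °C, formazan dissolved in DMSO, absorbance read at 595 nm.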

HUVEC [4] = assay: Antiangiogenic activity in HUVEC assessed as decrease in VEGF-induced anchorage junctions at 1 ug/ml after 3 days; assay type: functional, cell-based; conditions: Homo sapiens; in short: as §1
HUVEC [5] = assay: Antiangiogenic activity in HUVEC assessed as decrease in VEGF-induced number of total capillary length at 1 ug/ml after 3 days; assay type: functional, cell-based; conditions: Homo sapiens; in short: as §1
HUVEC [6] = assay: Antiangiogenic activity in HUVEC assessed as decrease in VEGF-induced segments at 1 ug/ml after 3 days; assay type: functional, cell-based; conditions: Homo sapiens; in short: as §1

Row | Compound | IC50 [1] [nM] | Activity (HUVEC [2]) | Activity (HUVEC [3]) | Activity (HUVEC [4]) | Activity (HUVEC [5]) | Activity (HUVEC [6])
1 | C=C1C(=O)O[C@H]2[C@@H]1CC/C(C)=C\CC[C@@]1(C)O[C@@H]21 | 700 |  |  |  |  | 
2 | CC(=O)O[C@@H]1C[C@@](C)(OC(C)=O)C(=O)CC[C@@]2(C)O[C@@H]2C2OC(=O)C(CO)=C21 (some centres not stated) | 2400 | Active | Non-Toxic | Active | Active | Active
3 | C[C@@]12/C=C3\OC(=O)C(CO)=C3[C@@H](O)C[C@@](C)(O)[C@@](O)(CC1)O2 | 2200 | Active | Non-Toxic | Active | Active | Active
4 | CC(=O)OCC1=C2[C@@H](OC(C)=O)C[C@@](C)(OC(C)=O)C(=O)CC[C@@]3(C)O[C@H]3[C@H]2OC1=O | 6500 | Active | Non-Toxic | Active | Active | Active
5 | CC(=O)OCC1=C2[C@@H](O)C[C@@](C)(OC(C)=O)C(=O)CC[C@@]3(C)O[C@H]3[C@H]2OC1=O | 7800 |  | Non-Toxic |  |  | 
6 | COc1ccc(-c2cc(=O)c3c(O)cc(O)cc3o2)cc1OC |  |  | Non-Toxic |  |  | 

Second part, led by results:

Row | IC50 [1] [nM] | Compound | Activity (HUVEC [2]) | Activity (HUVEC [3]) | Activity (HUVEC [4]) | Activity (HUVEC [5]) | Activity (HUVEC [6])
7 | 5100 | CCC(=O)O[C@H]1C[C@@](C)(OC(C)=O)C(=O)CC[C@@]2(C)O[C@H]2[C@H]2OC(=O)C(COC(C)=O)=C12 |  | Non-Toxic |  |  | 
8 | 1800 | CC(=O)OCC1=C2/C(=C/[C@]3(C)CC[C@@](O)(O3)[C@@](C)(O)C[C@H]2OC(C)=O)OC1=O | Active | Non-Toxic | Active | Active | Active
9 | 13600 | CC(=O)OCC1=C2[C@@H](OC(C)=O)C[C@@](C)(OC(C)=O)[C@@]3(O)CC[C@@](C)(O)[C@H](OC(C)=O)[C@@]23OC1=O |  |  |  |  | 
10 | 700 | CC(=O)OCC1=C2/C(=C/[C@]3(C)CC[C@@](O)(O3)[C@](C)(O)C[C@@H]2O)OC1=O | Active | Non-Toxic | Active | Active | Active
